Calls of active or inactive are those of the source. The calls are words filed in the database; no cut-off is given here.
Legend:
Tubulin = assay: Inhibition of tubulin polymerization; type: functional, Homo sapiens
Outline: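 Tubulin assembly assay with tubulin at 10 µM. IC50 taken for inhibition of polymerization.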

Tubulin (Homo sapiens) = Tubulin (Homo sapiens) (UniProt P68371+Q9H4B7+P0DPH7+P68366+Q13509+Q71U36+P04350+Q3ZCM7+P07437+P68363+Q9BQE3+Q6PEY2+Q13885+Q9BVA1+Q9BUF5); assay: Inhibition of [3H]colchicine binding to tubulin at 1 uM; type: protein-complex assay
Outline: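 Binding of [3H]colchicine to tubulin. Tubulin at 1 µM, [3H]colchicine at 5 µM, inhibitor at 1 µM. Read-out is percent inhibition of colchicine binding.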

CCRF-CEM = assay: Antiproliferative activity against human CEM cells; type: functional, cell-based
L1210 = assay: Antiproliferative activity against mouse L1210 cells; type: functional, cell-based
Outline: (§1)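 Tumor cell proliferation assay. IC50 is the compound concentration giving 50% inhibition of proliferation, taken from dose-response curves. Reported as mean ± SE from at least three independent experiments.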

MOLT-4 = assay: Antiproliferative activity against human Molt4/C8 cells; type: functional, cell-based; outline: as §1
FM3A = assay: Antiproliferative activity against mouse FM3A cells; type: functional, cell-based
HL-60 [1] = assay: Cell cycle arrest in HL60 cells by accumulation at G2/M phase at 40 nM; type: functional, cell-based; settings: Homo sapiens
Outline: (§2)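 HL60 acute myeloblastic leukemia cells exposed to compound for 24 h, then stained with propidium iodide and analyzed by flow cytometry. Populations scored in sub-G0-G1 (apoptotic), G0-G1, S and G2-M phases, relative to untreated control cells.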

HL-60 [2] = assay: Cell cycle arrest in HL60 cells by accumulation at S phase at 8 nM; type: functional, cell-based; settings: Homo sapiens; outline: as §2
HL-60 [3] = assay: Cell cycle arrest in HL60 cells by accumulation at G2/M phase at 8 nM; type: functional, cell-based; settings: Homo sapiens; outline: as §2
HL-60 [4] = assay: Induction of apoptosis in HL60 cells by arrest at sub G0/G1 phase at 8 nM; type: functional, cell-based; settings: Homo sapiens; outline: as §2
HL-60 [5] = assay: Induction of apoptosis in HL60 cells by arrest at sub G0/G1 phase at 15 nM; type: functional, cell-based; settings: Homo sapiens; outline: as §2
HL-60 [6] = assay: Cell cycle arrest in HL60 cells by accumulation at G2/M phase at 15 nM; type: functional, cell-based; settings: Homo sapiens; outline: as §2
HL-60 [7] = assay: Cell cycle arrest in HL60 cells by accumulation at G2/M phase at 20 nM; type: functional, cell-based; settings: Homo sapiens; outline: as §2
HL-60 [8] = assay: Cell cycle arrest at HL60 cells by accumulation at sub G0/G1 phase at 20 nM; type: functional, cell-based; settings: Homo sapiens; outline: as §2

Structure (SMILES)	IC50 (Tubulin) [µM]	inhibition (Tubulin (Homo sapiens)) [%]	IC50 (CCRF-CEM) [µM]	IC50 (L1210) [µM]	IC50 (MOLT-4) [µM]	IC50 (FM3A) [µM]	other results
COc1cc(C(=O)c2cc(-c3ccc(C)cc3)sc2N)cc(OC)c1OC	0.8	90	–	–	–	–	–
COc1cccc(-c2cc(N)c(C(=O)c3cc(OC)c(OC)c(OC)c3)s2)c1	0.64	81	0.016	0.022	0.017	0.036	–
COc1cc(C(=O)c2cc(-c3ccc(F)cc3)sc2N)cc(OC)c1OC	0.86	–	–	–	–	–	–
COc1cc(C(=O)c2sc(-c3cc(OC)c(OC)c(OC)c3)cc2N)cc(OC)c1OC	–	–	0.84	2.3	1.2	3.5	–
COc1cc(C(=O)c2sc(-c3ccccc3)cc2N)cc(OC)c1OC	1.2	81	0.0045	0.011	0.0053	0.013	Activity (HL-60 [1]): Active; Activity (HL-60 [2]): Active; Activity (HL-60 [3]): Active; Activity (HL-60 [4]): Active
COc1ccc(/C=C\c2cc(OC)c(OC)c(OC)c2)cc1O [COMBRETASTATIN A4]	–	–	–	0.0028	0.0016	–	–
COc1cc(C(=O)c2sc(-c3ccc(C(F)(F)F)cc3)cc2N)cc(OC)c1OC	–	–	0.27	0.37	0.25	0.54	–
COc1cc(C(=O)c2cc(-c3ccccc3)sc2N)cc(OC)c1OC	1.3	77	–	–	–	–	–
COc1cc(C(=O)c2sc(-c3ccc(Br)cc3)cc2N)cc(OC)c1OC	–	–	0.086	0.1	0.092	0.15	–
COc1cc(C(=O)c2sc(-c3ccc(F)cc3)cc2N)cc(OC)c1OC	1.5	70	0.015	0.02	0.012	0.016	–
COc1cc(C(=O)c2sc(-c3ccncc3)cc2N)cc(OC)c1OC	–	–	0.11	0.18	0.088	0.15	–
COc1cc(C(=O)c2sc(-c3cccc([N+](=O)[O-])c3)cc2N)cc(OC)c1OC	0.97	74	0.0059	0.011	0.0075	0.017	Activity (HL-60 [5]): Active; Activity (HL-60 [6]): Active
COc1cc(C(=O)c2sc(-c3ccc([N+](=O)[O-])cc3)cc2N)cc(OC)c1OC	–	–	0.099	0.1	0.11	0.064	–
COc1cc(C(=O)c2sc(-c3ccsc3)cc2N)cc(OC)c1OC	1.3	81	0.0096	0.012	0.0088	0.0037	Activity (HL-60 [7]): Active; Activity (HL-60 [8]): Active
COc1cc(C(=O)c2sc(-c3ccc(C)cc3)cc2N)cc(OC)c1OC	1.1	80	0.015	0.018	0.016	0.016	–
COc1cc(C(=O)c2sc(-c3ccc(-c4ccccc4)cc3)cc2N)cc(OC)c1OC	–	–	> 10	> 10	> 10	> 10	–
COc1ccc(-c2cc(N)c(C(=O)c3cc(OC)c(OC)c(OC)c3)s2)cc1OC	1.1	53	0.02	0.04	0.02	0.072	–
CCOc1ccc(-c2cc(N)c(C(=O)c3cc(OC)c(OC)c(OC)c3)s2)cc1	–	–	0.27	0.59	0.24	0.51	–
COc1cc(C(=O)c2sc(-c3cccs3)cc2N)cc(OC)c1OC	1.2	80	0.0094	0.0098	0.0089	0.0017	Activity (HL-60 [7]): Active; Activity (HL-60 [8]): Active
COc1cc(C(=O)c2sc(-c3ccc(I)cc3)cc2N)cc(OC)c1OC	–	–	0.15	0.4	0.19	0.42	–
COc1cccc(-c2cc(C(=O)c3cc(OC)c(OC)c(OC)c3)c(N)s2)c1	1.2	–	–	–	–	–	–
COc1cc(C(=O)c2sc(-c3ccc(Cl)c(Cl)c3)cc2N)cc(OC)c1OC	–	–	0.29	0.26	0.27	0.4	–
COc1ccc(-c2cc(N)c(C(=O)c3cc(OC)c(OC)c(OC)c3)s2)cc1	1.1	60	0.019	0.045	0.018	0.031	–
COc1cc(C(=O)c2sc(-c3ccccc3Cl)cc2N)cc(OC)c1OC	1.2	76	0.016	0.02	0.017	0.034	–
COc1cc(C(=O)c2sc(-c3ccc(Cl)cc3)cc2N)cc(OC)c1OC	–	–	0.07	0.093	0.077	0.09	–
COc1ccc(-c2cc(C(=O)c3cc(OC)c(OC)c(OC)c3)c(N)s2)cc1	1.1	–	–	–	–	–	–
